Screens deposited in PubChem BioAssay by several laboratories.
Cl transport mod: modulates chloride dependent transport by human KCC2. KCC2 cells, thallium flux FluoZin-2 fluorescence. B-score of Tl+ flux slope (higher = more flux/activation; lower = inhibition) at 10 µM. 2.2% of 190,000 active. AID 1456;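 active means thallium flux slope and its plate-corrected score both differing from the plate sample mean at a set confidence after two filtering rounds, in either direction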;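 further: slope of fluorescence scaled to starting intensity during 10 to 20 s after thallium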
PKD1 inh: inhibitors of human PKD1 kinase; PKD1 kinase fluorescence polarization assay; inhibition, % (test concentration not listed); 0.056% of 200,000 active; AID 797; in the data active means inhibition above about 50%
p97 inhibitor: human p97 ATPase inhibition | recombinant p97 ATPase, Kinase-Glo ATP luminescence, 3 h | inhibition, % at 8 µM | 0.42% of 220,000 active | AID 1481; in the data active means inhibition above about 15%;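 further: 0% = DMSO vehicle and 100% = wells lacking enzyme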
ROMK mod: modulators of human ROMK potassium channel; B-score at 10 µM; P48048; Tet-inducible ROMK, thallium flux fluorescence; actives lie on both sides; 2% of 130,000 active;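 active means signal ratio slope over the read window, or its plate-corrected B-score, at least 3 SD from the plate mean, either direction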;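 further: B-score of the F/F0 ratio slope over 7 to 12 s after thallium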
Target sequence (P48048 whole entry, looked up): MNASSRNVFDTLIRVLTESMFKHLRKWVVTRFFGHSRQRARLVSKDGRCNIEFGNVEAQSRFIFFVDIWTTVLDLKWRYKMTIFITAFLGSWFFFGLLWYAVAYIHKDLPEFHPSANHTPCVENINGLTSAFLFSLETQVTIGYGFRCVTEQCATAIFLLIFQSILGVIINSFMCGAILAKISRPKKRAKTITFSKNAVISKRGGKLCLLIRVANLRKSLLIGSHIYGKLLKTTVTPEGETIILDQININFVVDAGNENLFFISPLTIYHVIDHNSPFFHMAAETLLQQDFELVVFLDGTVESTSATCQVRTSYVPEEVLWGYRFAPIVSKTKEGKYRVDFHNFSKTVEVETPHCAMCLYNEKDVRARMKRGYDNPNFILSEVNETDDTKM
Mdm2 ligase inh: Mdm2 E3 ligase (human) inhibition; Q00987; cell-based MDM2 ubiquitination luciferase reporter, 2 h; 0 = plate control, 100 = twice control, blank-subtracted; signal enhancement, % at 5 µM; 0.11% of 210,000 active; AID 1230;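 active means signal enhancement of 30% or more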;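 further: luminescence tracks abundance of the self-degrading MDM2-luciferase fusion protein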
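Test system: mammalian cells stably expressing self-ubiquitinating, self-degrading MDM2 E3–luciferase fusion; Amount: 2000 cells in each well; Medium: DMEM; Schedule: 4 h settle plus 2 h compound, 37 °C; Technique: SteadyLite luciferase luminescence after 15 min room-temperature reagent incubation; Benchmarks: plate control and blank wells.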
DTT redox prof: compounds producing H2O2 with reducing agent – biochemical, NIH compound library profiling, artefact control for MLSCN library redox annotation, primary screen; DTT-dependent redox cycling H2O2, phenol red/HRP absorbance; 100% = 100 µM peroxide control, 0% = buffer; activation, % at 10 µM; 0.03% of 200,000 active;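 active means activation of at least 50% relative to the plate's high and low controls in the primary single-dose screen; inactive means activation below 50%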;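 further: compound incubated with DTT at 0.8 mM final as the reducing agent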
* hit, by the source's call; nt = not tested or not shown. Compounds with a hit are over-represented: about 3.4% of the library has one in this group of screens.

SMILES	Cl transport mod	PKD1 inh	p97 inhibitor	ROMK mod	Mdm2 ligase inh	DTT redox prof
Cn1c(=O)oc2cc(S(=O)(=O)N3CCCC(C(=O)N4CC=C(c5ccccc5)CC4)C3)ccc21 (centres undefined)	-1.38	11.2	2.2	nt	-10.8	-1.9
O=C(CNC(=O)/C(=C\c1ccccc1)NC(=O)c1ccc(Br)cc1)OCc1ccccc1	-5.6*	8.5	-2.3	nt	-7.2	0.3
CCN(CC(=O)Nc1ccc2c(c1)OCCO2)C(=O)/C=C/c1ccccc1	-0.743	-4.6	3.8	0.746	-24.5	0.0
CC(C(=O)Nc1ccccc1Cl)N(c1ccccc1)S(C)(=O)=O (centres undefined)	0.573	-1.7	4.8	-0.149	1.3	-0.7
Cc1ccc2nc(SCC(=O)Nc3cccc(S(N)(=O)=O)c3)[nH]c2c1	-0.704	nt	4.5	nt	nt	nt
CCN(CC)Cc1cc(C(=O)O)c(C)o1	-0.7	-6.9	7.6	-1.01	31.6*	0.0
CC(=O)n1cc([C@H]2C=C(C(=O)Nc3ccccc3)O[C@@H](OCCCCO)C2)c2ccccc21	-5.05*	0.7	5.1	nt	nt	0.2
Cc1cccc(N2CSC3=C(C#N)C(c4ccc(C)o4)CC(=O)N3C2)c1 (centres undefined)	0.51	-7.1	17.3*	nt	-9.5	0.5
Cc1ccccc1/C=c1\s/c(=C\C(=O)C(C)(C)C)[nH]c1=O	10.3*	-4.0	-5.7	2.48	-1.4	-0.1
O=C(CN(Cc1ccccc1F)C(=O)Cn1nnc(-c2cccs2)n1)NCC1CCCO1 (centres undefined)	0.997	-1.1	-3.6	nt	10.7	-1.5
CC1CCCC(NC(=O)CSc2ccc(F)cc2)C1C (centres undefined)	-0.386	-2.9	-2.3	0.0128	-15.2	0.0
CC(=O)NC1C(=O)N=C(SCC(=O)NC(C)c2ccccc2)NC1=O (centres undefined)	nt	1.3	6.5	-0.117	33.6*	-0.1
C/C(=N\NC(=O)CNc1cccc(C)c1)c1ccc(Br)s1	0.0768	-9.2	1.2	0.0553	-1.7	0.1
Cc1ccc(NC(=O)NCc2ccncc2)cc1Cl	-0.071	-1.1	3.7	-0.537	-4.7	0.2
CC(=O)Nc1nc2n(n1)C(c1ccccc1)C=C(c1ccccc1)N2 (centres undefined)	0.0826	2.3	-4.4	nt	-18.1	-0.3
N#Cc1c(N(CCO)CCO)nc(N)c2c(N)nc3c(c12)CC(=O)N3Cc1cccs1	-0.138	nt	28.8*	nt	-7.2	nt
Cc1ccc(F)c(NC(=O)/C(C#N)=C(\O)c2ccc(C(C)(C)C)cc2)c1	-5.63*	-4.7	6.4	5.67*	0.4	-1.9
CC1CCCC2(C1)NC(=S)c1c(sc3c1CCCC3)N2 (centres undefined)	53.9*	2.4	1.6	0.49	-12.9	0.1
Cc1ccc(-c2csc(N/N=C/c3ccco3)n2)cc1	-4.18	-4.3	1.5	nt	-10.1	-4.8
Cc1cccc2c1NC(=O)C2(c1ccc(O)cc1)c1ccc(O)cc1	13*	0.6	2.9	nt	-36.7	-7.9
O=C(NC(=S)N(Cc1ccccc1)Cc1ccccc1)C1CCCCC1	2.04	11.3	-5.0	0.155	-17.4	-4.8
COc1ccccc1N1CCN(C(=O)C2CC=CCC2C(=O)O)CC1 (centres undefined)	-3.57*	-4.6	1.3	nt	-0.2	3.5
COCCn1c(SCC(=O)Nc2cccc(S(N)(=O)=O)c2)nc2cc(Cl)ccc2c1=O	1.26	-4.3	-3.2	-0.0522	2.3	-0.7
CCCN1C(=O)/C(=C/c2ccc(C)s2)NC1=S	39.8*	6.4	0.2	5.52*	-4.2	0.5
COC(=O)C1C(=O)C2=C(CC1C)NC(=O)CC2c1ccc(O)c(OC)c1 (centres undefined)	nt	-8.2	1.3	nt	-19.4	3.1
SMILES	Cl transport mod	PKD1 inh	p97 inhibitor	ROMK mod	Mdm2 ligase inh	DTT redox prof
CN1C(=O)/C(=C\C=C2/CCCN2C)N(C)C1=S	-0.683	-1.0	2.4	-1.61	-22.5	0.0
Fc1cccc2sc(Nc3nc4ccccc4s3)nc12	11.7*	-8.5	4.0	0.25	-5.8	0.3
O=c1cc(-c2ccccc2Cl)oc2c(NS(=O)(=O)c3cc(Cl)cc(Cl)c3O)ccc(O)c12	20.2*	-1.4	4.0	0.408	nt	1.2
CSc1ccccc1NC(=O)c1ccccc1N(Cc1ccccc1)S(C)(=O)=O	-0.351	-6.6	3.9	nt	-13.6	2.3
COc1ccc(NC(=O)Nc2nc3c(s2)CCCC3)cc1	0.549	-6.0	-1.3	nt	-7.5	0.4
CCc1c(C)c(C#N)c2nc3ccccc3n2c1Cl	-1.33	11.1	8.0	-1.5	43.9*	-0.2
Cc1cccc(-c2nnc(-c3ccc(N)cc3)o2)c1	-0.631	-7.0	4.2	nt	-31.7	1.3
COc1cc(-c2nc(-c3ccc(Br)o3)no2)cc(OC)c1OC	nt	-2.3	19.0*	nt	-13.0	-1.0
C/C(=N\NC(=S)Nc1cccc(C)c1)c1cccc(N)c1	9.25*	5.1	-0.7	nt	-14.5	0.1
CC(C)[C@@H]1NC(=O)c2cc([N+](=O)[O-])cc(I)c2NCC[C@@H](C(N)=O)NC(=O)[C@H](CO)NC1=O	-0.176	-3.5	18.0*	-0.321	nt	0.6
Cc1cc(C(=O)CSc2nnc(Nc3ccccc3)s2)c(C)n1CC1CCCO1 (centres undefined)	0.341	-7.4	1.1	nt	30.8*	0.2
CCCn1c(N)c(C(=S)NC(=O)C2CC2)c(=O)n(C)c1=O	14.1*	-10.0	-7.3	nt	-1.9	-0.6
O=C(NC(=S)Nc1cc(S(=O)(=O)N2CCOCC2)ccc1O)c1ccco1	0.0516	-5.7	8.2	0.0989	11.6	-0.4
CCOC(=O)c1cc(-c2cccc(C(F)(F)F)c2)nc2nc(SC)[nH]c(=O)c12	-1.91	-9.3	-1.8	0.186	-1.7	-0.5
CCCCOC(=O)Nc1ccc(OC)cc1S(=O)(=O)N1CCOCC1	-3.28*	-1.6	4.5	nt	1.6	4.5
CSc1nc2c(cnn2-c2ccccc2)c(=O)n1N	1.15	0.6	0.6	-0.382	-5.5	-0.7
Cc1cc(N)n2ncc(-c3ccccc3)c2n1	-0.187	4.8	12.3	0.0435	-10.7	1.0
CCn1c(=O)n(CC(=O)Nc2cc(OC)c(OC)c(OC)c2)c(=O)c2ccccc21	-1.56	3.0	2.0	0.995	36.7*	0.1
CCC(=O)NNc1nc2c(F)cccc2s1	-0.154	-0.1	1.3	0.408	-17.0	-0.5
C=C1CCN(C(C(=O)OC)C(C)C)S(=O)(=O)c2ccccc21 (centres undefined)	-1.97	nt	nt	nt	33.4*	nt
Nc1nonc1OCCc1ccccc1	-0.0866	-1.7	4.3	0.0524	2.5	1.0
O=C(CSc1ccc(-c2ccccn2)nn1)NC1CCCC1	-0.524	-2.0	-1.9	0.591	-13.9	0.2
CC(NC(=O)Cn1ncc(Cl)c(Cl)c1=O)C12CC3CC(CC(C3)C1)C2 (centres undefined)	0.377	-1.3	5.3	-1.52	99.1*	0.5
Cc1cc(C(=O)CSc2nnc(Nc3ccccc3F)s2)c(C)n1CC1CCCO1 (centres undefined)	0.0237	8.6	3.8	nt	-9.1	1.6
CCN=c1sc(C(=O)NCCc2ccccc2)cc(=O)n1CC	-1.38	4.9	2.6	nt	-7.2	-0.5
